Assay results reported in ChEMBL document CHEMBL3351671, “Synthesis and anticancer activity of (E)-2-benzothiazole hydrazones” (Eur J Med Chem, 2014).
pIC50: −log10 of the molar value.

Tests used:
[1] = Hemolytic toxicity in mouse erythrocytes assessed as induction of cell membrane disruption incubated for 30 mins by hemoglobin release based spectrophotometry; parameters: species or system Erythrocyte
In short: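 Erythrocytes were exposed to compounds (DMSO stock, water-diluted) for 30 min at room temperature, then centrifuged. Hemoglobin released into the supernatant was read at 540 nm. DMSO served as negative control and 1% Triton X-100 as positive control.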

[2] = Cytotoxicity against human HL60 cells after 72 hrs by MTT assay; assay type: functional, cell-based; conditions: HL-60, 72 h
In short: (§1)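 Cells grown in DMEM with 10% fetal bovine serum, 2 mM glutamine, 100 U/mL penicillin and streptomycin at 37 °C under 5% CO₂. Compounds were dissolved in DMSO, diluted with water and incubated with cells for 72 h. Viability was read by MTT reduction to formazan. IC₅₀ with 95% confidence interval, triplicate experiments.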

MDA-MB-435 = assay: Cytotoxicity against human MDA-MB-435 cells after 72 hrs by MTT assay; assay type: functional, cell-based; conditions: MDA-MB-435, 72 h
In short: as §1, with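 “h. […]” for “h.”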

[3] = Cytotoxicity against human HCT8 cells after 72 hrs by MTT assay; assay type: functional, cell-based; conditions: HCT-8, 72 h; in short: as §1
MRC5 = assay: Cytotoxicity against human MRC5 cells after 72 hrs by MTT assay; assay type: cell-based; conditions: mrc5, 72 h

SMILES | EC50 at 30 min [1] [µg/mL] | pIC50 [2] | pIC50 (MDA-MB-435) | pIC50 [3] | Activity (MRC5)
COc1cc(/C=N/Nc2nc3ccccc3s2)ccc1O | > 200 | < 4.78 | < 4.78 | < 4.78 | 
C(=N\Nc1nc2ccccc2s1)/c1ccc2c(c1)OCO2 | > 200 | 5.26 | < 4.77 | < 4.77 | Non-toxic
Oc1ccc(/C=N/Nc2nc3ccccc3s2)cc1O | > 200 | 4.87 | < 4.76 | < 4.76 | Non-toxic
O=[N+]([O-])c1ccc(O)c(/C=N/Nc2nc3ccccc3s2)c1 | > 200 | 5.78 | 4.85 | 4.87 | Non-toxic
Clc1ccc(/C=N/Nc2nc3ccccc3s2)cc1 | > 200 | < 4.76 | < 4.76 | < 4.76 | 
CN(C)c1ccc(/C=N/Nc2nc3ccccc3s2)cc1 | > 200 | < 4.77 | < 4.77 | < 4.77 | 
O=C(O)c1ccccc1/C=N/Nc1nc2ccccc2s1 | > 200 | < 4.77 | < 4.77 | < 4.77 | 
Clc1ccc(/C=N/Nc2nc3ccccc3s2)c(Cl)c1 | > 200 | < 4.81 | < 4.81 | < 4.81 | 
Fc1ccc(/C=N/Nc2nc3ccccc3s2)c(F)c1 | > 200 | < 4.76 | < 4.76 | < 4.76 | 
Cc1ccc(/C=N/Nc2nc3ccccc3s2)c(C)c1 | > 200 | < 4.75 | < 4.75 | < 4.75 | 
COc1ccc(/C=N/Nc2nc3ccccc3s2)c(OC)c1 | > 200 | < 4.80 | < 4.80 | < 4.80 | 
Brc1ccc(/C=N/Nc2nc3ccccc3s2)cc1 | > 200 | < 4.82 | < 4.82 | < 4.82 | 
C(=N\Nc1nc2ccccc2s1)/c1ccc(-c2ccccn2)cc1 | > 200 | 4.94 | < 4.82 | < 4.82 | Non-toxic
Oc1cccc(/C=N/Nc2nc3ccccc3s2)c1O | > 200 | 6.46 | < 4.76 | 5.89 | Non-toxic
Oc1ccc(O)c(/C=N/Nc2nc3ccccc3s2)c1 | > 200 | 6.23 | 5.20 | 4.95 | Non-toxic
Oc1ccc(/C=N/Nc2nc3ccccc3s2)c(O)c1 | > 200 | 5.72 | 4.84 | 5.46 | Non-toxic
Oc1ccc(/C=N/Nc2nc3ccccc3s2)cc1 | > 200 | 5.34 | < 4.73 | < 4.73 | Non-toxic
COc1cccc2c1C(=O)c1c(O)c3c(c(O)c1C2=O)C[C@@](O)(C(=O)CO)C[C@@H]3O[C@H]1C[C@H](N)[C@H](O)[C@H](C)O1 [DOXORUBICIN] | > 200 |  |  |  | 
